Test results published in ChEMBL document CHEMBL5104110, “Identification of 2-arylquinazolines with alkyl-polyamine motifs as potent antileishmanial agents: synthesis and biological evaluation studies” (RSC Med Chem, 2022).
≈ marks a conversion by molar mass, not a printed value. Calls of active or inactive are those of the source. The rule behind the calls is not given here.

Key:
[1] = tested on: Leishmania donovani; experiment: Antileishmanial activity against amastigote stage of Leishmania donovani MHOM/SD/62/IS-CL2D assessed as inhibition of parasite growth incubated for 3 days by CellTiter 96 Aqueous Non-Radioactive Cell Proliferation Assay; format: functional, organism-based; conditions: 72 h
[2] = Selectivity index, ratio of IC50 for cytotoxicity against PMA-differentiated THP-1 macrophages to IC50 for antileishmanial activity against log phase of wild type Leishmania donovani MHOM/80/IN/Dd8 promastigotes; format: toxicity; conditions: human; read-out: Ratio IC50
[3] = Cytotoxicity against human PMA-differentiated THP-1 macrophages assessed as inhibition of cell growth by MTT assay; format: toxicity, cell-based, Macrophage
In short: (§1)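 About 2 × 10^5 THP-1 monocytes were differentiated with 20 ng/mL PMA for 48 h at 37 °C, and non-adherent cells were washed off with serum-free medium. Adherent macrophages were exposed to 10, 20, 50 and 100 µM compound for 48 h at 37 °C in 5% CO2. Viability was read by MTT.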

[4] = tested on: Leishmania donovani; experiment: Antileishmanial activity against log phase of wild type Leishmania donovani MHOM/80/IN/Dd8 promastigotes assessed as inhibition of cell growth incubated for 48 hrs by MTT assay; format: functional, organism-based; conditions: MHOM/80/IN/Dd8, 48 h
In short: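 L. donovani Dd8 promastigotes grown at 24 °C, pH 7.2, in HEPES-modified RPMI-1640 with 10% heat-inactivated FBS and antibiotics. 2 × 10^5 log-phase cells were exposed to 10–100 µM compound (10 mM DMSO stocks diluted in medium) for 48 h at 24 °C. MTT (400 µg/mL final) was added for 4 h at 37 °C, formazan dissolved in DMSO, and A540 read. IC50 was taken against untreated cells; mean ± SD of three independent experiments.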

[5] = tested on: Leishmania mexicana; experiment: Antileishmanial activity against Leishmania mexicana assessed as inhibition of parasite growth; format: functional, organism-based
[6] = tested on: Leishmania braziliensis; experiment: Antileishmanial activity against Leishmania braziliensis assessed as inhibition of parasite growth; format: functional, organism-based
[7] = tested on: Leishmania amazonensis; experiment: Antileishmanial activity against Leishmania amazonensis assessed as inhibition of parasite growth; format: functional, organism-based
[8] = tested on: Leishmania donovani; experiment: Induction of ROS generation in wild type Leishmania donovani MHOM/80/IN/Dd8 promastigotes at 5 to 10 uM incubated for 48 hrs by MitoSOX red dye based fluorescence spectrophotometric analysis; format: functional, organism-based; conditions: dose 5-10 µM
In short: (§2)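 Promastigotes at about 1 × 10^6/mL were treated at ~5 or ~10 µM for 3, 6, 24 and 48 h, with 0.2% DMSO as vehicle and antimycin A (10 µM) as positive control. Cells were washed twice in HBSS and stained with 5 µM MitoSOX red for 20 min at 25 °C. Fluorescence was read at 510/580 nm ex/em.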

[9] = tested on: Leishmania donovani; experiment: Induction of ROS generation in wild type Leishmania donovani MHOM/80/IN/Dd8 promastigotes at 10 uM incubated for 24 hrs by MitoSOX red dye based fluorescence spectrophotometric analysis; format: functional; in short: as §2
[10] = tested on: Leishmania donovani; experiment: Induction of ROS generation in wild type Leishmania donovani MHOM/80/IN/Dd8 promastigotes at 5 uM incubated for 24 hrs by MitoSOX red dye based fluorescence spectrophotometric analysis relative to control; format: functional; in short: as §2
[11] = tested on: Leishmania donovani; experiment: Antileishmanial activity against Leishmania donovani assessed as inhibition of parasite growth incubated for 2 hrs by y [3H]thymidine incorporation assay; format: functional, organism-based
[12] = tested on: Macrophage; experiment: Cytotoxicity against human PMA-differentiated THP-1 macrophages assessed as inhibition of cell growth measured upto 100 uM by MTT assay; format: toxicity, cell-based; in short: as §1
[13] = tested on: Leishmania donovani; experiment: Induction of ROS generation in wild type Leishmania donovani MHOM/80/IN/Dd8 promastigotes incubated for 24 hrs by MitoSOX red dye based fluorescence spectrophotometric analysis; format: functional, organism-based
In short: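 Promastigotes were grown at 24 °C in HEPES-modified RPMI-1640 with 10% heat-inactivated FBS, pH 7.2. About 1 × 10^6 parasites/ml were exposed to ~5 µM or ~10 µM test compound. Controls were untreated cells, antimycin A (10 µM) and 0.2% DMSO vehicle. Cells were washed twice in HBSS and stained with 5 µM MitoSOX red for 20 min at 25 °C. Fluorescence was read at ex 510/em 580 nm.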

SMILES: O=C1c2cc(I)ccc2-n2c1nc1ncccc1c2=O
- IC50 [1]: 0.016 µg/mL (≈ 0.0427 µM)

SMILES: Oc1ccc(-c2nc(NCCCN3CCOCC3)c3ccccc3n2)cc1
- selectivity ratio [2]: 1.42
- IC50 [3]: 71 µM
- IC50 [4]: 50 µM

SMILES: CN(C)CCCNc1nc(-c2ccccc2)nc2ccccc12
- selectivity ratio [2]: > 11.1
- IC50 [3]: > 100 µM
- IC50 [4]: 9 µM

SMILES: NCCNc1nc(-c2ccc(Cl)cc2)nc2ccccc12
- selectivity ratio [2]: 2.3
- IC50 [3]: 15 µM
- IC50 [4]: 6.5 µM

SMILES: CN(C)CCNc1nc(-c2ccc(O)cc2)nc2ccccc12
- selectivity ratio [2]: 9.27
- IC50 [3]: 51 µM
- IC50 [4]: 5.5 µM

SMILES: CN(C)CCNc1nc(-c2ccc(Cl)cc2)nc2ccccc12
- selectivity ratio [2]: 8
- IC50 [3]: 60 µM
- IC50 [4]: 7.5 µM

SMILES: COc1ccc(-c2nc(NCCCN3CCOCC3)c3ccccc3n2)cc1
- selectivity ratio [2]: 2.24
- IC50 [3]: 56 µM
- IC50 [4]: 25 µM

SMILES: COc1cc(-c2nc(NCCCN(C)C)c3ccccc3n2)cc(OC)c1OC
- selectivity ratio [2]: 2.06
- IC50 [3]: 61 µM
- IC50 [4]: 29.5 µM

SMILES: COc1cccc(-c2nc(O)c3ccccc3n2)c1
- EC50 [5]: 5.29 µM
- EC50 [6]: 4.89 µM
- EC50 [7]: 9.14 µM

SMILES: CN(C)CCCNc1nc(-c2ccc(O)cc2)nc2ccccc12
- selectivity ratio [2]: 10
- IC50 [3]: 65 µM
- IC50 [4]: 6.5 µM

SMILES: NCCCCNc1nc(-c2ccc(Cl)cc2)nc2ccccc12
- selectivity ratio [2]: 1.08
- IC50 [3]: 13 µM
- IC50 [4]: 12 µM

SMILES: CN1CCN(CCCNc2nc(-c3ccc(F)cc3)nc3ccccc23)CC1
- selectivity ratio [2]: 5
- IC50 [3]: 40 µM
- IC50 [4]: 8 µM

SMILES: COc1ccc(-c2nc(NCCCN3CCOCC3)c3ccccc3n2)cc1O
- selectivity ratio [2]: 1.76
- IC50 [3]: 33.5 µM
- IC50 [4]: 19 µM

SMILES: COc1cc(-c2nc(NCCN(C)C)c3ccccc3n2)cc(OC)c1OC
- selectivity ratio [2]: 7.69
- IC50 [3]: 50 µM
- IC50 [4]: 6.5 µM

SMILES: COc1ccc(-c2nc(NCCCN3CCN(C)CC3)c3ccccc3n2)cc1
- selectivity ratio [2]: 7.28
- IC50 [3]: 53 µM
- IC50 [4]: 6.3 µM

SMILES: COc1ccc(-c2nc(NCCN(C)C)c3ccccc3n2)cc1
- Activity [8]: Active
- selectivity ratio [2]: 11
- IC50 [3]: 57 µM
- Activity [9]: 82%
- Activity [10]: 50%
- IC50 [4]: 5 µM

SMILES: CCCCCCCCCCCCCCCCOP(=O)([O-])OCC[N+](C)(C)C [MILTEFOSINE]
- selectivity ratio [2]: 3.42
- IC50 [3]: 36 µM
- IC50 [4]: 10.5 µM

SMILES: COc1ccc(-c2nc(NCCCN(C)C)c3ccccc3n2)cc1
- Activity [8]: Active
- selectivity ratio [2]: 13.5
- IC50 [3]: 67.5 µM
- Activity [9]: 119%
- Activity [10]: 63%
- IC50 [4]: 5 µM

SMILES: C=CC(C)(C)c1cc(/C=C/C(=O)c2ccc(O)cc2)c(OC)cc1O [LICOAGROCHACONE A]
- IC50 [11]: 4 µg/mL (≈ 11.8 µM)

SMILES: NCCCCNc1nc(-c2ccc(F)cc2)nc2ccccc12
- selectivity ratio [2]: 1.96
- IC50 [3]: 64 µM
- IC50 [4]: 32.5 µM

SMILES: CN(C)CCCNc1nc(-c2ccc(F)cc2)nc2ccccc12
- selectivity ratio [2]: 4.84
- IC50 [3]: 63 µM
- IC50 [4]: 13 µM

SMILES: COc1cc(-c2nc(NCCCN3CCN(C)CC3)c3ccccc3n2)cc(OC)c1OC
- selectivity ratio [2]: 0.6
- IC50 [3]: 54 µM
- IC50 [4]: 90 µM

SMILES: CN(C)CCCNc1nc(-c2ccc(Cl)cc2)nc2ccccc12
- selectivity ratio [2]: 9.53
- IC50 [3]: 62 µM
- IC50 [4]: 6.5 µM

SMILES: COc1cc(-c2nc(NCCCN3CCOCC3)c3ccccc3n2)cc(OC)c1OC
- Activity [12]: Toxic

SMILES: COc1ccc(-c2nc(NCCN(C)C)c3ccccc3n2)cc1O
- selectivity ratio [2]: 3.46
- IC50 [3]: 22.5 µM
- IC50 [4]: 6.5 µM

SMILES: CN1CCN(CCCNc2nc(-c3ccc(Cl)cc3)nc3ccccc23)CC1
- IC50 [4]: 28.5 µM

SMILES: CCCCCC[C@H]1C(=O)O[C@H](C)[C@H](NC(=O)c2cccc(NC=O)c2O)C(=O)O[C@@H](C)[C@@H]1OC(=O)CC(C)C
- Activity [13]: Active

SMILES: COc1cccc(-c2nc(NCCCN(C)C)c3ccccc3n2)c1
- selectivity ratio [2]: 6.72
- IC50 [3]: 37 µM
- IC50 [4]: 5.5 µM

SMILES: NCCNc1nc(-c2ccc(F)cc2)nc2ccccc12
- selectivity ratio [2]: 2.56
- IC50 [3]: 64 µM
- IC50 [4]: 25 µM
